Marks after values point to notes of the source that are not given here.
How the values were obtained:
[1] = PopPK model of MDMA and MDA; assay type: in vivo, human
Method in brief: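 Single-dose plasma data came from 65 healthy volunteers: 16 from the fasted food-effect study and 49 from a randomized, double-blind, placebo-controlled crossover study. The dataset held 2012 MDMA and 1871 MDA samples, excluding BLQ values, samples with missing time and pre-dose concentrations. Modelling used nonlinear mixed effects with first-order conditional estimation with interaction. One- and two-compartment models were tested, with first-order or sequential zero-/first-order absorption.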

[2] = MPKF phase I two-period crossover food effect pharmacokinetic study; assay type: in vivo, human; details: for AUC0–inf LSM geometric mean ratio (90% CI) / C max LSM geometric mean ratio (90% CI): fed (test) vs fasted (reference); for AUC(0-inf) / Cmax: human, 120 mg; for AUC(0-inf): AUC0–inf; for Cmax: C max
[3] = HVs, single oral dose of 100 mg MDMA HCl, absence of paroxetine; cited from earlier work
[4] = cited from earlier work
[5] = plasma, oral, Median [Min, Max], 120 mg MDMA HCl, Fasted
[6] = plasma, oral, Median [Min, Max], 120 mg MDMA HCl, Fed
[7] = plasma, po, Geo. Mean (Geo. CV%), single oral 120 mg MDMA HCl, Fasted, N = 15
[8] = plasma, po, Geo. Mean (Geo. CV%), single oral 120 mg MDMA HCl, Fed (high-fat/high-calorie meal), N = 14
[9] = MPKF fasted vs NIDA light breakfast
[10] = MPKF fed vs NIDA light breakfast

**Q.** What does the source list for `CC(N)Cc1ccc2c(c1)OCO2` (stereo not drawn) [MDA, 3,4‐methylenedioxyamphetamine]?
**A.** lower V4 (MDA peripheral volume of distribution) in female subjects ([1]; compared to male): 18%; Body weight effect on CLM, Bootstrap median (95% CI) ([1]; covariate coefficient): 0.585 (0.209, 0.879); Body weight effect on CLM, Estimate ([1]; covariate coefficient): 0.580; Body weight effect on QM, Bootstrap median (95% CI) ([1]; covariate coefficient): 1.02 (0.408, 1.63); Body weight effect on QM, Estimate ([1]; covariate coefficient): 1.00; Sex effect on V4, Bootstrap median (95% CI) ([1]; female vs male): −0.18 (−0.321, −0.0256); Sex effect on V4, Estimate ([1]; female vs male): −0.181; Vd ([1]; human, plasma, oral): 20.8 L; clearance ([1]; human, plasma, oral): 582 mL/min; IIV on CLM, Estimate ([1]; inter-individual variability): 32.0 ^ b , ^ c %CV; IIV on QM, Estimate ([1]; inter-individual variability): 46.8 ^ b , ^ d %CV; IIV on V4, Estimate ([1]; inter-individual variability): 35.2 ^ c , ^ d %CV; CLM, Bootstrap median (95% CI) ([1]; n = 1000 bootstrap): 36.1 (33.5, 38.8) L/h; QM, Bootstrap median (95% CI) ([1]; n = 1000 bootstrap): 83.9 (68.8, 103) L/h; V3, Bootstrap median (95% CI) ([1]; n = 1000 bootstrap): 20.8 (11.9, 28.4) L; V4, Bootstrap median (95% CI) ([1]; n = 1000 bootstrap): 213 (181, 246) L; AUC0–inf LSM geometric mean ratio (90% CI) [2]: 0.99 (0.93–1.06); C max LSM geometric mean ratio (90% CI) [2]: 0.96 (0.90–1.03); AUC(0-inf) [2, 5]: 358 ng·h/mL; AUC(0-inf) [2, 6]: 343 ng·h/mL; Cmax [2, 5]: 12.5 ng/mL; AUC(0-inf) [2, 7]: 330 ng·h/mL; AUC(0-inf) [2, 8]: 369 ng·h/mL

**Q.** Which “CL/F (apparent oral clearance)” value [3] does the source give for `CNC(C)Cc1ccc2c(c1)OCO2` (stereo not drawn) [MDMA, 3,4‐methylenedioxymethamphetamine] here?
**A.** 36.3 L/h

**Q.** And the “CLR (renal clearance)” value [3]?
**A.** 9.40 L/h

**Q.** And the “effective dose (as low as)” value [4]?
**A.** ≥ 75 mg HCl

**Q.** What about the “tolerated dose (as high as)” value ([4]; split dose) of the same compound?
**A.** ≤ 225 mg HCl

**Q.** What about the “fmet (fraction of MDMA metabolized to MDA)” value ([1]; FIXED in the model) of the same compound?
**A.** 0.1 FIXED

**Q.** What about the “faster absorption in fasted subjects” value ([1]; MPKF fasted compared to NIDA light breakfast) of the same compound?
**A.** 193%

**Q.** And the “Fasted status effect on ka, Bootstrap median (95% CI)” value [1, 9]?
**A.** 1.08 (0.277, 4.31)

**Q.** And the “Fasted status effect on ka, Estimate” value [1, 9]?
**A.** 1.93

**Q.** And the “Fed status effect on ka, Bootstrap median (95% CI)” value [1, 10]?
**A.** −0.496 (−0.645, −0.239)

**Q.** And the “Fed status effect on ka, Estimate” value [1, 10]?
**A.** −0.484

**Q.** And the “Study effect on V2/F, Bootstrap median (95% CI)” value ([1]; MPKF vs NIDA)?
**A.** −0.267 (−0.342, −0.19)

**Q.** What about the “Study effect on V2/F, Estimate” value ([1]; MPKF vs NIDA) of the same compound?
**A.** −0.263

**Q.** And the “lower MDMA CL/F for MPKF subjects” value ([1]; compared to NIDA)?
**A.** 36%

**Q.** And the “lower MDMA V2/F for MPKF subjects” value ([1]; compared to NIDA)?
**A.** 26%

**Q.** What about the “Body weight effect on V2/F, Bootstrap median (95% CI)” value ([1]; covariate coefficient) of the same compound?
**A.** 0.884 (0.6, 1.11)

**Q.** And the “Body weight effect on V2/F, Estimate” value ([1]; covariate coefficient)?
**A.** 0.885

**Q.** And the “ALAG1 (absorption lag time), Estimate” value ([1]; final MDMA PopPK model)?
**A.** 0.322 h

**Q.** And the “CL/F, Estimate” value ([1]; final MDMA PopPK model)?
**A.** 41.5 L/h

**Q.** And the “D1 (duration of zero order input), Estimate” value ([1]; final MDMA PopPK model)?
**A.** 0.304 h

**Q.** What about the “V2/F, Estimate” value ([1]; final MDMA PopPK model) of the same compound?
**A.** 462 L

**Q.** What about the “ka, Estimate” value ([1]; final MDMA PopPK model) of the same compound?
**A.** 1.17 h⁻¹

**Q.** And the “IIV on CL/F, Estimate” value ([1]; inter-individual variability)?
**A.** 30.5 ^a %CV

**Q.** What about the “IIV on D1, Estimate” value ([1]; inter-individual variability) of the same compound?
**A.** 153 %CV

**Q.** And the “IIV on KA, Estimate” value ([1]; inter-individual variability)?
**A.** 60.2 %CV

**Q.** And the “IIV on V2/F, Estimate” value ([1]; inter-individual variability)?
**A.** 19.9 ^a %CV

**Q.** What about the “ALAG1, Bootstrap median (95% CI)” value ([1]; n = 1000 bootstrap) of the same compound?
**A.** 0.323 (0.273, 0.358) h

**Q.** And the “CL/F, Bootstrap median (95% CI)” value ([1]; n = 1000 bootstrap)?
**A.** 41.8 (37.7, 45.8) L/h

**Q.** And the “D1, Bootstrap median (95% CI)” value ([1]; n = 1000 bootstrap)?
**A.** 0.271 (0.141, 0.485) h

**Q.** And the “V2/F, Bootstrap median (95% CI)” value ([1]; n = 1000 bootstrap)?
**A.** 461 (429, 496) L

**Q.** And the “ka, Bootstrap median (95% CI)” value ([1]; n = 1000 bootstrap)?
**A.** 1.17 (0.969, 1.43) 1/h

**Q.** And the “AUC0–inf LSM geometric mean ratio (90% CI)” value [2]?
**A.** 0.99 (0.94–1.04)

**Q.** What about the “C max LSM geometric mean ratio (90% CI)” value [2] of the same compound?
**A.** 0.97 (0.92–1.01)

**Q.** What about the “T max delay following administration with food” value ([2]; fed vs fasted) of the same compound?
**A.** 2 h

**Q.** What about the AUC(0-inf) [2, 5] of the same compound?
**A.** 3730 ng·h/mL

**Q.** And the Cmax [2, 5]?
**A.** 234 ng/mL

**Q.** And the Cmax [2, 6]?
**A.** 230 ng/mL

**Q.** What about the AUC(0-inf) [2, 7] of the same compound?
**A.** 3390 ng·h/mL

**Q.** What about the AUC(0-inf) [2, 8] of the same compound?
**A.** 3320 ng·h/mL

**Q.** What about the “T max, Median [Min, Max]” value ([2]; plasma, 120 mg MDMA HCl, Fasted) of the same compound?
**A.** 2.1 [2.0, 8.0] h

**Q.** And the “adverse events (AE) severity” value ([2]; single 120 mg MDMA HCl, healthy volunteers)?
**A.** mild in severity and resolved

Source: article PMC11812931 (CPT: Pharmacometrics & Systems Pharmacology, 2024)
